Each block holds one compound with its values, some of them ahead of it. Calls of active or inactive are those of the source. The rule behind the calls is not given here.
Assays:
Liver microsomes [1] = test: Half life in human liver microsomes; type: ADME, Microsome
Summary of the method: (§1)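 Half-life determined by incubation in mouse, rat and human liver microsomes; T1/2 in minutes.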

Mus musculus [2] = test: Toxicity in mouse xenografted with human RS4:11 cells assessed as sign of toxicity at 100 to 200 mg/kg, po qd after 3 weeks; type: organism-based, RS4:11 cell; parameters: dose 100-200 mg/kg, route oral; details: in vivo, 504 h
Summary of the method: (§2)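 RS4;11 acute leukemia xenografts in mice; dosing began when tumors averaged 150 mm3. Oral gavage of 100 or 200 mg/kg once daily for 3 weeks. Tumor volume tracked during and after dosing; body weight and signs of toxicity monitored throughout.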

Mus musculus [3] = test: Toxicity in SCID mouse xenografted with human SJSA1 cells assessed as sign of toxicity at 10 to 100 mg/kg, po qd measured after 2 weeks; type: organism-based, SJSA-1; parameters: dose 10-100 mg/kg, route oral; details: in vivo, 336 h
SJSA-1 [4] = test: Antitumor activity against human SJSA1 cells xenografted in SCID mouse assessed as tumor growth inhibition at 100 mg/kg, po qd administered for 2 weeks measured after 10 days; type: functional, organism-based; parameters: dose 100 mg/kg
Mus musculus [5] = test: Toxicity in mouse xenografted with human RS4:11 cells assessed as body weight loss at 100 to 200 mg/kg, po qd after 3 weeks; type: organism-based, RS4:11 cell; parameters: dose 100-200 mg/kg, route oral; details: in vivo, 504 h; summary of the method: as §2
RS4-11 = test: Antitumor activity against human RS4:11 cells xenografted in mouse assessed as tumor regression at 200 mg/kg, po qd administered for 3 weeks measured after 26 days; type: functional, organism-based; parameters: dose 200 mg/kg; summary of the method: as §2
[6] = Antitumor activity against human RS4:11 cells xenografted in mouse assessed as tumor growth inhibition at 100 mg/kg, po qd administered for 3 weeks measured after 4 days relative to vehicle-treated control; type: functional; details: read-out: TGI; summary of the method: as §2
[7] = Antitumor activity against human RS4:11 cells xenografted in mouse assessed as tumor growth inhibition at 200 mg/kg, po qd administered for 3 weeks measured after 4 days relative to vehicle-treated control; type: functional; details: read-out: TGI; summary of the method: as §2
SJSA-1 [8] = test: Induction of apoptosis in human SJSA1 cells xenografted in SCID mouse assessed as caspase-3 cleavage at 100 mg/kg, po measured at 24 hrs by Western blot analysis; type: functional, organism-based; parameters: dose 100 mg/kg
SJSA-1 [9] = test: Induction of apoptosis in human SJSA1 cells xenografted in SCID mouse assessed as PARP cleavage at 100 mg/kg, po measured at 24 hrs by Western blot analysis; type: functional, organism-based; parameters: dose 100 mg/kg
SJSA-1 [10] = test: Induction of apoptosis in human SJSA1 cells xenografted in SCID mouse assessed as caspase-3 cleavage at 100 mg/kg, po measured at 1 to 6 hrs by Western blot analysis; type: functional, organism-based; parameters: dose 100 mg/kg
SJSA-1 [11] = test: Induction of apoptosis in human SJSA1 cells xenografted in SCID mouse assessed as PARP cleavage at 100 mg/kg, po measured at 1 to 6 hrs by Western blot analysis; type: functional, organism-based; parameters: dose 100 mg/kg
SJSA-1 [12] = test: Antitumor activity against human SJSA1 cells xenografted in SCID mouse assessed as upregulation of MDM2 expression in tumor at 100 mg/kg, po measured at 24 hrs by Western blot analysis; type: functional, organism-based; parameters: dose 100 mg/kg
SJSA-1 [13] = test: Antitumor activity against human SJSA1 cells xenografted in SCID mouse assessed as upregulation of p21 expression in tumor at 100 mg/kg, po measured at 24 hrs by Western blot analysis; type: functional, organism-based; parameters: dose 100 mg/kg
SJSA-1 [14] = test: Antitumor activity against human SJSA1 cells xenografted in SCID mouse assessed as upregulation of p53 expression in tumor at 100 mg/kg, po measured at 24 hrs by Western blot analysis; type: functional, organism-based; parameters: dose 100 mg/kg
SJSA-1 [15] = test: Antitumor activity against human SJSA1 cells xenografted in SCID mouse assessed as upregulation of MDM2 expression in tumor at 100 mg/kg, po measured at 3 to 6 hrs by Western blot analysis; type: functional, organism-based; parameters: dose 100 mg/kg
SJSA-1 [16] = test: Antitumor activity against human SJSA1 cells xenografted in SCID mouse assessed as upregulation of p21 expression in tumor at 100 mg/kg, po measured at 3 to 6 hrs by Western blot analysis; type: functional, organism-based; parameters: dose 100 mg/kg
Mus musculus [17] = test: Toxicity in SCID mouse xenografted with human SJSA1 cells assessed as body weight loss at 10 to 100 mg/kg, po qd measured after 2 weeks; type: organism-based, SJSA-1; parameters: dose 10-100 mg/kg, route oral; details: in vivo, 336 h
SJSA-1 [18] = test: Antitumor activity against human SJSA1 cells xenografted in SCID mouse assessed as upregulation of p53 expression in tumor at 100 mg/kg, po measured at 3 to 6 hrs by Western blot analysis; type: functional, organism-based; parameters: dose 100 mg/kg
SJSA-1 [19] = test: Antitumor activity against human SJSA1 cells xenografted in SCID mouse assessed as tumor regression at 100 mg/kg, po qd administered for 2 weeks measured for 60 days; type: functional, organism-based; parameters: dose 100 mg/kg
SJSA-1 [20] = test: Antitumor activity against human SJSA1 cells xenografted in SCID mouse assessed as tumor growth inhibition at 100 mg/kg, po qd administered for 2 weeks measured after 5 days relative to vehicle-treated control; type: functional; details: read-out: TGI
SJSA-1 [21] = test: Antitumor activity against human SJSA1 cells xenografted in SCID mouse assessed as tumor growth inhibition at 30 mg/kg, po qd measured after 2 weeks; type: functional, organism-based; parameters: dose 30 mg/kg
SJSA-1 [22] = test: Antitumor activity against human SJSA1 cells xenografted in SCID mouse assessed as tumor growth inhibition at 10 mg/kg, po qd measured after 2 weeks; type: functional, organism-based; parameters: dose 10 mg/kg
Rattus norvegicus [23] = test: Half life in Sprague-Dawley rat at 25 mg/kg, po; type: ADME, organism-based; parameters: dose 25 mg/kg, route oral; details: in vivo
Rattus norvegicus [24] = test: AUC (0 to t) in Sprague-Dawley rat at 25 mg/kg, po; type: ADME, organism-based, Plasma; parameters: dose 25 mg/kg, route oral; details: in vivo
Rattus norvegicus [25] = test: Cmax in Sprague-Dawley rat at 25 mg/kg, po; type: ADME, organism-based; parameters: dose 25 mg/kg, route oral; details: in vivo
Liver microsomes [26] = test: Half life in rat liver microsomes; type: ADME, Microsome; summary of the method: as §1
Liver = test: Half life in mouse liver microsomes; type: ADME, Microsome; summary of the method: as §1

t1/2 (Liver microsomes [1]): > 1 h
SMILES: CC(C)(C)C[C@@H]1N[C@@H](C(=O)N[C@H]2C[C@](C)(O)C2)[C@H](c2cccc(Cl)c2F)[C@]12C(=O)Nc1cc(Cl)ccc12

t1/2 (Rattus norvegicus [23]): 3.2 h | AUCt (Rattus norvegicus [24]): 14900 ng·h/mL | Cmax (Rattus norvegicus [25]): 1726 ng/mL | t1/2 (Liver microsomes [26]): > 1 h | t1/2 (Liver): > 1 h
SMILES: CC(C)(C)C[C@@H]1N[C@@H](C(=O)N[C@H]2C[C@@](C)(O)C2)[C@H](c2cccc(Cl)c2F)[C@]12C(=O)Nc1cc(Cl)ccc12
Activity (Mus musculus [2]): Non-toxic | Activity (Mus musculus [3]): Non-toxic | TGI (SJSA-1 [4]): Active | Activity (Mus musculus [5]): Non-toxic | Activity (RS4-11): Active | inhibition in vivo at 100 mg/kg [6]: 61% | inhibition in vivo at 200 mg/kg [7]: 80% | Activity (SJSA-1 [8]): Active | Activity (SJSA-1 [9]): Active | Activity (SJSA-1 [10]): inactive | Activity (SJSA-1 [11]): inactive | Activity (SJSA-1 [12]): inactive | Activity (SJSA-1 [13]): inactive | Activity (SJSA-1 [14]): inactive | Activity (SJSA-1 [15]): Active | Activity (SJSA-1 [16]): Active | Activity (Mus musculus [17]): Non-toxic | Activity (SJSA-1 [18]): Active | Activity (SJSA-1 [19]): Active | inhibition in vivo at 100 mg/kg (SJSA-1 [20]): > 70% | TGI (SJSA-1 [21]): Active | TGI (SJSA-1 [22]): inactive

t1/2 (Liver microsomes [1]): 0.918 h | t1/2 (Liver microsomes [26]): 0.352 h | t1/2 (Liver): > 1 h
SMILES: CC(C)(C)C[C@@H]1N[C@@H](C(=O)N[C@H]2CC[C@H](O)C2)[C@H](c2cccc(Cl)c2F)[C@]12C(=O)Nc1cc(Cl)ccc12

t1/2 (Liver microsomes [1]): 0.067 h | t1/2 (Liver microsomes [26]): 0.0633 h | t1/2 (Liver): 0.025 h
SMILES: CC(C)(C)C[C@@H]1N[C@@H](C(=O)N[C@H]2CC[C@@H](O)C2)[C@H](c2cccc(Cl)c2F)[C@]12C(=O)Nc1cc(Cl)ccc12

t1/2 (Liver microsomes [1]): > 1 h | t1/2 (Liver microsomes [26]): > 1 h | t1/2 (Liver): > 1 h
SMILES: CC(C)(C)C[C@@H]1N[C@@H](C(=O)NCC(C)(C)O)[C@H](c2cccc(Cl)c2F)[C@]12C(=O)Nc1cc(Cl)ccc12

t1/2 (Liver microsomes [1]): 0.902 h | t1/2 (Liver microsomes [26]): 0.318 h | t1/2 (Liver): > 1 h
SMILES: CC(C)(C)C[C@@H]1N[C@@H](C(=O)N[C@H]2C[C@H](O)C2)[C@H](c2cccc(Cl)c2F)[C@]12C(=O)Nc1cc(Cl)ccc12

t1/2 (Liver microsomes [1]): 0.513 h | t1/2 (Liver microsomes [26]): 0.368 h | t1/2 (Liver): 0.343 h
SMILES: CC(C)(C)C[C@@H]1N[C@@H](C(=O)N[C@H]2C[C@@H](O)C2)[C@H](c2cccc(Cl)c2F)[C@]12C(=O)Nc1cc(Cl)ccc12

t1/2 (Rattus norvegicus [23]): 3.4 h | AUCt (Rattus norvegicus [24]): 2140 ng·h/mL | Cmax (Rattus norvegicus [25]): 675 ng/mL | t1/2 (Liver microsomes [1]): > 1 h | t1/2 (Liver microsomes [26]): 0.272 h | t1/2 (Liver): > 1 h
SMILES: CC(C)(C)C[C@@H]1N[C@@H](C(=O)NCC[C@H](O)CO)[C@H](c2cccc(Cl)c2F)[C@]12C(=O)Nc1cc(Cl)ccc12

t1/2 (Liver microsomes [1]): > 1 h | t1/2 (Liver microsomes [26]): 0.337 h | t1/2 (Liver): > 1 h
SMILES: CC(C)(C)C[C@H]1N[C@@H](C(=O)NCC[C@H](O)CO)[C@H](c2cccc(Cl)c2)[C@@]12C(=O)Nc1cc(Cl)c(F)cc12

— ChEMBL document CHEMBL2396650, “A potent small-molecule inhibitor of the MDM2-p53 interaction (MI-888) achieved complete and durable tumor regression in mice” (J Med Chem, 2013)
